Experiment: Toxicity liver stage against HepG2, at 10uM
Format: cell-based
Parameters: test concentration 10 uM, cell line HepG2-A16-CD81EGFP
Conditions: human, HepG2-A16-CD81EGFP cells; read-out: INHIBITION
In short: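 Uninfected HepG2-A16-CD81EGFP cells, 3 × 10^3 per well, 1536-well, plated on prespotted compound at 10 μM final, parasite-free screening media added to match infected plates; puromycin 10 μM positive, DMSO 0.5% negative; run in parallel with 48 h PbLuc assay at 37 °C, 5% CO2; viability by CellTiter-Glo luminescence, normalized to controls.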

Row | SMILES | cytotoxicity at 10 µM
1 | COCC(=O)N[C@H](C)c1onc(-c2ccccc2)c1C(=O)O | 0.179%
2 | O=C(NC[C@H]1OC[C@@H](NC2CCC(F)(F)CC2)[C@@H]1O)Nc1ccccc1 | 4.11%
3 | O=C(c1ccno1)N1CCOC[C@H](Oc2ccccc2)C1 | -5.25%
4 | CC[C@H]1CN(S(C)(=O)=O)CC[C@H]1CC(=O)NCCOC | 2.55%
5 | COCCCNc1c(-c2ccccc2)c(=O)c1=O | 0.409%
6 | O=C(O)Cn1ccc(=O)c2cc(F)ccc21 | -0.0342%
7 | O=C(COc1ccc(F)cc1)N1CCCSCC1CN1CCOCC1 (stereo not given) | -0.0603%
8 | CSc1ncccc1C(=O)NCCC(O)c1cc(C)oc1C (stereo not given) | 1.95%
9 | Cc1cccc(CN2C[C@@H]3CCCO[C@@H]3[C@H](Nc3ccccn3)C2)n1 | 0.939%
10 | COCCNC(=O)[C@H]1C[C@@H]2CCN(c3ncccn3)C[C@@H]2O1 | -0.785%
11 | Cc1ccc(N2CC[C@H]3OCC[C@@]3(C(=O)N3CCCO3)C2)nn1 | -1.22%
12 | CS(=O)(=O)N1CC[C@H]2C[C@@H](C(=O)N3CCOCC3)O[C@@H]2C1 | 2.28%
13 | COc1cc(CNc2ccccc2Cl)ccc1OCC(=O)O | 6.15%
14 | COc1ccc(NC(=O)c2cnc(C3CCN(C(C)=O)C3)nc2C)cc1 (stereo not given) | -2.6%
15 | COc1nsc2nc(C3CCCN3c3ncccn3)ccc12 (stereo not given) | 10.5%
16 | Cc1cccc(C)c1Nc1noc2c1CN(C(=O)c1cn(C)cn1)CC2 | 12.9%
17 | Cc1cncc(C2CCN(Cc3ccc(S(C)(=O)=O)cc3)CC2)n1 | -1.03%
18 | c1cnc(C2CCCN(Cc3ccsc3)C2)cn1 (stereo not given) | -5.67%
19 | OCC(CO)N1CCCC(Cc2ccnc(Nc3ccccn3)c2)C1 (stereo not given) | -13.5%
20 | CNC(=O)C1CN(Cc2c[nH]cn2)CCN(C2CCOCC2)C1 (stereo not given) | -17%
21 | Cc1ncsc1CN1CCN(C2CCOCC2)CC(C(N)=O)C1 (stereo not given) | 14.4%
22 | COc1ccccc1CN1CCc2c(nc(-c3ccccn3)[nH]c2=O)C1 | -19.7%
23 | CC(=O)N1CCCC1c1ccc(-c2c(C)noc2C)cn1 (stereo not given) | 2.88%
24 | Cc1nnc(NC(=O)C2CSCN2C(=O)C2CCCC2)s1 (stereo not given) | -17.1%
25 | C[S+]([O-])CCNC(=O)N1CCSC(C)(C)C1 (stereo not given) | -0.0105%
26 | Cc1ccc(N2CCCN(C(=O)C(C)OCC3CC3)CC2)nn1 (stereo not given) | 0.0479%
27 | CC(CN1CCOC1=O)NC(=O)c1cccc2cc[nH]c12 (stereo not given) | 6.2%
28 | CCSc1ccc(NC(=O)NC2CCc3[nH]ncc3C2)cn1 (stereo not given) | -3.27%

Row | SMILES | cytotoxicity at 10 µM
29 | COCc1nnc(-c2cccc(C(=O)N(C)CC(C)(C)C)c2)o1 | -11.1%
30 | O=C(NCc1nncn1C1CC1)c1cccnc1Oc1ccccc1 | 1.57%
31 | O=C(NCc1nncn1C1CC1)c1ccccc1OCC1CC1 | 3.36%
32 | COc1cc(C2(C(=O)NC3CCN(CC4CC4)CC3)CC2)ccc1C | -11.2%
33 | Cc1cccc(-c2noc(CNC(C)Cn3cc(C)cn3)n2)c1 (stereo not given) | -2.87%
34 | Cc1cn(-c2ccccc2)nc1NS(=O)(=O)c1cc(C(=O)O)ccc1Cl | 13.1%
35 | CC1CN(C)c2ccccc2CN1C(=O)c1ccoc1 (stereo not given) | -2.84%
36 | Cc1nn(C)c(C)c1NC(=O)CNc1cccc(CC(F)(F)F)c1 | -4.83%
37 | Cc1nc(C)c(CN(C)C2CCN(C(=O)OC(C)(C)C)CC2)s1 | 3.51%
38 | Cc1nn(C)c(C)c1CC(=O)NCc1ccnc(OC2CCCC2)c1 | -0.883%
39 | COc1ccc(CN2CCNC(=O)CC2)cc1SC(F)(F)F | 0.66%
40 | CNC(=O)C(C)(C)CNC(=O)Nc1cc(C)ccn1 | 11.7%
41 | COCCC(Cc1cccc(Br)c1)C(N)=O (stereo not given) | 8.42%
42 | CCc1sc(C(=O)Nc2cnn(CCN(C)C)c2)cc1C | 7.9%
43 | O=C(O)c1c(Cl)ncn1-c1cccc2ccccc12 | 1.76%
44 | CC1(C)CN=C(N2CCN(CC3CCCO3)CC2)S1 (stereo not given) | -8.41%
45 | Cc1nc(CN(C)C2CCN(Cc3cccc4cccnc34)C2)no1 (stereo not given) | -11.5%
46 | CC(C)OCCN1CCN(c2ccc(CN(C)C)cn2)CC1 | -5.89%
47 | CC(=O)NCCCC(=O)NC1(c2ccc(Cl)c(Cl)c2)CC1 | -7.79%
48 | Cc1nonc1NC(=O)c1ccc(F)c(COCC2CC2)c1 | 18.6%
49 | CC(=O)N1CCCc2cc(NC(=O)NCCc3cnn(C)c3)ccc21 | -5.42%
50 | COc1c(C(=O)N2CCC(CSc3ccccc3)C2)c(C)nn1C (stereo not given) | 25.6%
51 | Cc1cc(=O)c(C(=O)N(C)Cc2ccc(Cl)c(F)c2)c[nH]1 | 9.39%
52 | Cc1nc(CN(C)C(=O)Nc2cnn(CC3CCCO3)c2)cs1 (stereo not given) | 5.53%
53 | CC(=O)N1CCOC2(CCN(C(=O)c3cnoc3C)CC2)C1 | -0.0788%
54 | O=c1[nH][nH]cc1-c1ccnc(NCCN2CCCC2)n1 | 2.89%
55 | Cc1ccsc1CN1CCC(c2nnc(Cn3cccn3)n2C)CC1 | -2.97%

Source: ChEMBL document CHEMBL4513216, “Probing the Open Global Health Chemical Diversity Library for Multistage-Active Starting Points for Next-Generation Antimalarials” (ACS Infect Dis, 2020)
